# Source: PubChem BioAssay
# Most compounds without a hit are left out; they make up all but 1.5% or so of the library.
# CCR6 antag: CCR6 receptor antagonists, primary screen, cell-based, CHO-K1, luminescence, beta-arrestin, uHTS | C-C chemokine receptor type 6 (Homo sapiens), P51684 | CHO-K1 CCR6 PathHunter beta-arrestin, CCL20-stimulated | inhibition, % at 20 µM | 0.49% of 340,000 active | AID 493098, 2011;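 active = compounds whose inhibition of the agonist-driven luminescence signal at 20 µM reaches about 50%, limit read from the data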;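 note: cells stimulated with CCL20 at 14 nM final; plate controls were DMSO with CCL20 for no effect and DMSO without agonist for full effect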
# EBI2 block: EBI2 receptor antagonists, beta-arrestin recruitment, primary screen, cell-based, luminescence, 7a,25-OHC stimulation, uHTS; G-protein coupled receptor 183 (Homo sapiens), P32249; 7a,25-OHC stimulated; inhibition, % at 5 µM; 0.81% of 360,000 active; AID 651636, 2012; in the data active = inhibition above about 38%;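 note: enzyme fragment complementation signal reports receptor beta-arrestin coupling in cells; 0% = agonist plus DMSO wells and 100% = wells without agonist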
# CXCR6 inh: CXCR6 receptor inhibitors, primary screen, cell-based, beta-arrestin, luminescence, CHO-K1 PathHunter, 1536-well; inhibition, % at 20 µM; 0.36% of 360,000 active; in the data active = inhibition above about 34%, passing the limit was not always enough;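 note: antagonist mode with CXCL16 agonist at 10 nM final; 0% = 10 nM CXCL16 with DMSO and 100% = unstimulated wells without agonist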
# APJ agonist: agonists of human apelin receptor APJ, primary screen, CHO-K1 cells, PathHunter beta-arrestin, luminescence; P35414; 0% DMSO wells, 100% apelin; activation, % at 20 µM; 0.11% of 330,000 active; AID 2520, 2010;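 active = activation more than six SD over the plate average, tested at 20 µM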;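 note: 0% = DMSO alone and 100% = apelin-13 at 10 nM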
# Target sequence (P35414 whole entry, looked up): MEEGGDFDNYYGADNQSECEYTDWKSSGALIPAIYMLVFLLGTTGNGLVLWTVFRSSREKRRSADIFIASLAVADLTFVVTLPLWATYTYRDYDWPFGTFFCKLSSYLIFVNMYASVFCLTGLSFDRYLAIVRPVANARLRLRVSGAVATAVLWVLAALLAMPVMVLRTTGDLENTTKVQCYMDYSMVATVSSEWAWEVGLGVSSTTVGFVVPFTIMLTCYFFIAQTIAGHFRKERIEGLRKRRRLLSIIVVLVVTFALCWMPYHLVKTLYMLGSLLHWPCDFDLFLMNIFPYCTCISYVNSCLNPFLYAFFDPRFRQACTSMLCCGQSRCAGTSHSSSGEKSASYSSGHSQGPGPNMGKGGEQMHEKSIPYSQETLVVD
#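 Material: engineered CHO-K1 APJ arrestin reporter cells; amount: 1000 CHO-K1 reporter cells seeded per well; incubation: compound stimulation 90 min at 25 °C, detection 60 min; signal: luminescent beta-gal fragment complementation, chemiluminescent substrate; read-out basis: APJ agonist activity; controls: DMSO-only wells as negative, 10 nM Apelin-13 as positive control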
# APJ antag: antagonists of human apelin receptor APJ, primary screen, CHO-K1 cells, beta-arrestin complementation, luminescence; 0.32% of 330,000 active; P35414; AID 2521, 2010; inhibition, % at 20 µM;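 active = inhibition above about 40% at 20 µM, limit read from the data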;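 note: cells challenged with 10 nM apelin-13 agonist together with compound; plate controls were apelin-13 plus DMSO wells for no effect and DMSO wells lacking apelin-13 for full effect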
# Starred values were filed as active, the others as inactive; nt = no result shown.
SMILES,CCR6 antag,EBI2 block,CXCR6 inh,APJ agonist,APJ antag
CC(C)(C)c1ccc(S(=O)(=O)/N=C2\C=C(NS(=O)(=O)c3ccccc3)C(=O)c3ccccc32)cc1,50.1*,-2.5,28.2,-3.8,0.1
O=C1C=CC2(O[C@H](c3ccccc3)[C@@H](c3ccccc3)O2)[C@H](Sc2ccccc2O)C1,103.6*,71.6*,94.0*,nt,nt
C#CCOCCOCCOCCNc1nc(N2CCN(C(=O)CCCCCCCCCCNC(=O)[C@H]([C@@H](C)CC)n3cc(CCCCN=C(N)N)nn3)CC2)nc(N2CCN(C(=O)CCCCCCCCCCNC(=O)[C@H](CO)n3cc(CCCCCN)nn3)CC2)n1,-26.7,-1.0,61.3*,3.0,13.7
CN(C)c1ccc(C=c2c3ccccc3n3c2cc(-c2ccc(Cl)cc2)[n+]3C)cc1,35.8,-3.6,19.0,nt,nt
O=C(NCc1ccncc1)c1ccc(OCc2ccccc2)cc1,-3.7,8.1,-4.0,nt,nt
O=C1CCCN1CC(=O)N1CCCC(Nc2cccc(F)c2)C1 (stereo unspecified),0.8,1.7,2.9,-7.3,6.2
CC(CCc1ccccc1)NC(=O)COC(=O)c1ccc([N+](=O)[O-])cc1 (stereo unspecified),0.6,-10.4,-2.7,0.2,-4.7
CN1CCN(NC(=O)/C=C/c2ccc(C(C)(C)C)cc2)CC1,-2.7,6.6,-1.7,-6.3,10.7
O=C1C(Nc2ccccc2)=C/C(=N/S(=O)(=O)c2cccs2)c2ccccc21,64.1*,16.0,42.3*,nt,nt
O=C(COc1ccccc1)Nc1ccc(S(=O)(=O)N2CCCCCC2)cc1,14.4,29.1,3.2,1.0,-5.6
CCOC(=O)C(=O)/C(C#N)=C/Nc1ccc(F)cc1,14.9,-11.5,-2.8,0.9,-4.4
CC(=O)Oc1ccc(N2C(=O)c3cccc4c([N+](=O)[O-])ccc(c34)C2=O)cc1,65.2*,38.4,15.9,-1.5,33.7
CC[C@H](C)Cc1cn([C@@H](CCCN=C(N)N)C(=O)NCCCCCCCCCCC(=O)N2CCNCC2)nn1,8.9,-3.9,-0.9,4.7,13.2
Cn1c2ccc(F)cc2c2nnc(SCCN3CCOCC3)nc21,3.8,0.8,-2.2,-1.6,18.0
CN(c1ccc(OCC(=O)OCC(=O)Nc2ccc([N+](=O)[O-])cc2)cc1)S(=O)(=O)c1cccs1,1.3,-9.6,-18.0,nt,nt
O=C(N/N=C\c1cc(Cl)ccc1O)c1ccc(S(=O)(=O)N2CCCCC2)cc1,16.4,48.7*,-5.0,0.9,-12.8
O=C(COc1ccccc1)N1CCN(c2ncccn2)CC1,2.5,23.9,-6.0,-2.6,-5.0
CC(=O)c1cc(F)ccc1OCC(=O)N1CCCc2ccccc21,22.6,-1.4,7.8,-0.9,16.6
Cc1ccc(NC2=C/C(=N/S(=O)(=O)c3cccs3)c3ccccc3C2=O)cc1,59.1*,31.5,33.1,1.2,27.4
COc1cccc(NC(=O)c2ccc(OC(F)(F)F)cc2)c1,16.8,43.9*,-2.4,1.7,-12.3
CCOc1ccc2oc(C(=O)N3CCN(Cc4ccccc4)CC3)c(C)c2c1,4.9,44.1*,0.2,-0.4,8.1
Cc1nn(-c2ccccn2)c2c1C(c1c(F)cccc1Cl)C1=C(N2)c2ccccc2C1=O (stereo unspecified),nt,nt,nt,-3.2,23.1
COc1ccc(S(=O)(=O)N2CCN(C(=O)CCC3CCCC3)CC2)cc1,-1.6,3.0,1.4,7.5,3.2
C#CCOCCOCCOCCNc1nc(N2CCN(C(=O)CCCCCCCCCCNC(=O)[C@H]([C@@H](C)CC)n3cc(CCCCCN)nn3)CC2)nc(N2CCN(C(=O)CCCCCCCCCCNC(=O)[C@@H]([C@H](C)CC)n3cc(CCCCCN)nn3)CC2)n1,nt,nt,nt,54.6*,21.6
O=c1ccc2cc3c([nH]c4ccc(Br)cc43)oc-2c1O,nt,3.0,45.4*,-7.0,39.1
